Test results: ChEMBL document CHEMBL1828552, “Synthesis and studies of novel 2-(4-cyano-3-trifluoromethylphenyl amino)-4-(quinoline-4-yloxy)-6-(piperazinyl/piperidinyl)-s-triazines as potential antimicrobial, antimycobacterial and anticancer agents” (2011)
Values after ≈ are worked out from the molar mass of the structure shown.

What was measured:
[1] = tested on: Staphylococcus aureus; assay: Antibacterial activity against 10^5 CFU/mL Staphylococcus aureus MTCC 96 after 24 hrs by disc diffusion technique; assay type: functional
Outline: (§1)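 Disc diffusion on Mueller–Hinton agar poured 5 mm deep. The surface was swabbed with a 10⁵ CFU/mL […] suspension. Filter-paper discs 6.25 mm in diameter were soaked in compound in DMSO and placed on the agar. Plates were incubated 24 h at 37 ± 1 °C, and the inhibition zone was measured in mm. A DMSO disc served as blank.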

[2] = tested on: Staphylococcus aureus; assay: Antibacterial activity against 10^5 CFU/mL Staphylococcus aureus MTCC 96 after 24 hrs by agar streak dilution method; assay type: functional; conditions: MTCC 96, 24 h
Outline: (§2)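 Agar streak dilution. Stock 100 µg/mL in DMSO; graded amounts were mixed into molten nutrient agar and poured at 4–5 mm depth. Plates carried serial dilutions over […]. About 10⁵ CFU/mL of each bacterium was applied, and plates were incubated at 37 ± 1 °C for 24 h. MIC was read from the dilution series.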

[3] = tested on: Bacillus cereus; assay: Antibacterial activity against 10^5 CFU/mL Bacillus cereus MTCC 619 after 24 hrs by disc diffusion technique; assay type: functional; outline: as §1
[4] = tested on: Bacillus cereus; assay: Antibacterial activity against 10^5 CFU/mL Bacillus cereus MTCC 619 after 24 hrs by agar streak dilution method; assay type: functional; conditions: MTCC 619, 24 h; outline: as §2
[5] = tested on: DU-145; assay: Cytotoxicity against […] human DU145 cells after 48 hrs by SRB assay; assay type: functional; conditions: DU-145, 48 h
Outline: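 SRB assay in DU-145 cells grown in RPMI 1640 with 10% FBS and 2 mM L-glutamine. Cells were plated and held 24 h before addition of four 10-fold concentrations. After 48 h, cells were TCA-fixed, stained with 0.4% SRB and read at 540 nm. GI50, TGI and LC50 were derived against time-zero and control wells; each value is the mean of three experiments.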

[6] = tested on: Escherichia coli; assay: Antibacterial activity against 10^5 CFU/mL Escherichia coli MTCC 739 after 24 hrs by disc diffusion technique; assay type: functional; outline: as §1
[7] = tested on: Escherichia coli; assay: Antibacterial activity against 10^5 CFU/mL Escherichia coli MTCC 739 after 24 hrs by agar streak dilution method; assay type: functional; conditions: MTCC 739, 24 h; outline: as §2
[8] = tested on: Pseudomonas aeruginosa; assay: Antibacterial activity against 10^5 CFU/mL Pseudomonas aeruginosa MTCC 741 after 24 hrs by disc diffusion technique; assay type: functional; outline: as §1
[9] = tested on: Pseudomonas aeruginosa; assay: Antibacterial activity against 10^5 CFU/mL Pseudomonas aeruginosa MTCC 741 after 24 hrs by agar streak dilution method; assay type: functional; conditions: MTCC 741, 24 h; outline: as §2
[10] = tested on: Klebsiella pneumoniae; assay: Antibacterial activity against 10^5 CFU/mL Klebsiella pneumoniae MTCC 109 after 24 hrs by disc diffusion technique; assay type: functional; outline: as §1
[11] = tested on: Klebsiella pneumoniae; assay: Antibacterial activity against 10^5 CFU/mL Klebsiella pneumoniae MTCC 109 after 24 hrs by agar streak dilution method; assay type: functional; conditions: MTCC 109, 24 h; outline: as §2
[12] = tested on: Salmonella typhi; assay: Antibacterial activity against 10^5 CFU/mL Salmonella typhi MTCC 733 after 24 hrs by disc diffusion technique; assay type: functional, Salmonella enterica subsp. enterica serovar Typhi
Outline: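 Disc diffusion. Mueller-Hinton agar autoclaved 120 °C 30 min, poured 5 mm deep. Surface swabbed with 10⁵ CFU/mL suspension […]. 6.25 mm filter-paper discs soaked in compound in DMSO; DMSO-only disc as blank. Incubated 37 ± 1 °C, 24 h for bacteria or 48 h for fungi. Ciprofloxacin and ketoconazole discs as reference drugs. Inhibition zone measured in mm.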

[13] = tested on: Salmonella typhi; assay: Antibacterial activity against 10^5 CFU/mL Salmonella typhi MTCC 733 after 24 hrs by agar streak dilution method; assay type: functional, Salmonella enterica subsp. enterica serovar Typhi; conditions: Salmonella enterica, MTCC 733, 24 h
[14] = tested on: Proteus vulgaris; assay: Antibacterial activity against 10^5 CFU/mL Proteus vulgaris MTCC 1771 after 24 hrs by disc diffusion technique; assay type: functional; outline: as §1
[15] = tested on: Proteus vulgaris; assay: Antibacterial activity against 10^5 CFU/mL Proteus vulgaris MTCC 1771 after 24 hrs by agar streak dilution method; assay type: functional; conditions: MTCC 1771, 24 h; outline: as §2
[16] = tested on: Shigella flexneri; assay: Antibacterial activity against 10^5 CFU/mL Shigella flexneri MTCC 1457 after 24 hrs by disc diffusion technique; assay type: functional; outline: as §1
[17] = tested on: Shigella flexneri; assay: Antibacterial activity against 10^5 CFU/mL Shigella flexneri MTCC 1457 after 24 hrs by agar streak dilution method; assay type: functional; conditions: MTCC 1457, 24 h; outline: as §2
[18] = tested on: Aspergillus niger; assay: Antifungal activity against 10^5 CFU/mL Aspergillus niger MTCC 282 after 48 hrs by disc diffusion technique; assay type: functional
[19] = tested on: Aspergillus niger; assay: Antifungal activity against 10^5 CFU/mL Aspergillus niger MTCC 282 after 48 hrs by agar streak dilution method; assay type: functional; conditions: MTCC 282, 48 h
Outline: (§3)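 Agar streak dilution for fungi. Stock 100 µg/mL in DMSO; graded amounts were mixed into molten Sabouraud dextrose agar and poured at 4–5 mm depth. Serial dilutions ran over […]. About 10⁵ CFU/mL inoculum was applied, with incubation at 37 ± 1 °C for 48 h. MIC was read from the dilution series.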

[20] = tested on: Aspergillus fumigatus; assay: Antifungal activity against 10^5 CFU/mL Aspergillus fumigatus MTCC 343 after 48 hrs by disc diffusion technique; assay type: functional
[21] = tested on: Aspergillus fumigatus; assay: Antifungal activity against 10^5 CFU/mL Aspergillus fumigatus MTCC 343 after 48 hrs by agar streak dilution method; assay type: functional; conditions: MTCC 343, 48 h; outline: as §3
[22] = tested on: Aspergillus clavatus; assay: Antifungal activity against 10^5 CFU/mL Aspergillus clavatus MTCC 1323 after 48 hrs by disc diffusion technique; assay type: functional
[23] = tested on: Aspergillus clavatus; assay: Antifungal activity against 10^5 CFU/mL Aspergillus clavatus MTCC 1323 after 48 hrs by agar streak dilution method; assay type: functional; conditions: MTCC 1323, 48 h; outline: as §3
[24] = tested on: Candida albicans; assay: Antifungal activity against 10^5 CFU/mL Candida albicans MTCC 183 after 48 hrs by disc diffusion technique; assay type: functional
[25] = tested on: Candida albicans; assay: Antifungal activity against 10^5 CFU/mL Candida albicans MTCC 183 after 48 hrs by agar streak dilution method; assay type: functional; conditions: MTCC 183, 48 h; outline: as §3
[26] = tested on: Mycobacterium tuberculosis; assay: Antimycobacterial activity against 10^4 to 10^7 CFU/mL Mycobacterium tuberculosis H37Rv at 6.25 ug/ml by BACTEC MGIT method; assay type: functional
Outline: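 Primary screen at 6.25 in the BACTEC MGIT system: modified Middlebrook 7H9 broth tubes with compound, seeded with 10⁴-10⁷ CFU/mL H37Rv plus 0.1 mL egg-based L.J. medium. Incubated at 37 ± 1 °C and read daily from day 2 under UV light against positive and uninoculated controls.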

SMILES | inhibition zone (IZ) [1] [mm] | MIC [2] [µg/mL] | inhibition zone (IZ) [3] [mm] | MIC [4] [µg/mL] | GI50 [5] [µM] | LC50 (concentration giving 50% net cell kill relative to time zero) [5] [µM] | TGI [5] [µM] | inhibition zone (IZ) [6] [mm] | MIC [7] [µg/mL] | inhibition zone (IZ) [8] [mm] | MIC [9] [µg/mL] | inhibition zone (IZ) [10] [mm] | MIC [11] [µg/mL] | inhibition zone (IZ) [12] [mm] | MIC [13] [µg/mL] | inhibition zone (IZ) [14] [mm] | MIC [15] [µg/mL] | inhibition zone (IZ) [16] [mm] | MIC [17] [µg/mL] | inhibition zone (IZ) [18] [mm] | other results
N#Cc1ccc(Nc2nc(Oc3ccnc4ccccc34)nc(N3CCN(c4ccccc4F)CC3)n2)cc1C(F)(F)F | 24 | 25 (≈ 42.6 µM) | 27 | 6.25 (≈ 10.7 µM) | > 100 | > 100 | > 100 | 26 | 12.5 (≈ 21.3 µM) | 22 | 50 (≈ 85.2 µM) | 26 | 12.5 (≈ 21.3 µM) | 24 | 25 (≈ 42.6 µM) | 25 | 6.25 (≈ 10.7 µM) | 23 | 25 (≈ 42.6 µM) | 25 | MIC [19]: 25 µg/mL (≈ 42.6 µM); inhibition zone (IZ) [20]: 25 mm; MIC [21]: 25 µg/mL (≈ 42.6 µM); inhibition zone (IZ) [22]: 24 mm; MIC [23]: 50 µg/mL (≈ 85.2 µM); inhibition zone (IZ) [24]: 26 mm; MIC [25]: 25 µg/mL (≈ 42.6 µM)
N#Cc1ccc(Nc2nc(Oc3ccnc4ccccc34)nc(N3CCN(c4ccc(F)cc4)CC3)n2)cc1C(F)(F)F | 25 | 25 (≈ 42.6 µM) | 26 | 6.25 (≈ 10.7 µM) | > 100 | > 100 | > 100 | 22 | 50 (≈ 85.2 µM) | 23 | 25 (≈ 42.6 µM) | 23 | 25 (≈ 42.6 µM) | 24 | 25 (≈ 42.6 µM) | 24 | 25 (≈ 42.6 µM) | 21 | 50 (≈ 85.2 µM) | 26 | MIC [19]: 12.5 µg/mL (≈ 21.3 µM); inhibition zone (IZ) [20]: 24 mm; MIC [21]: 50 µg/mL (≈ 85.2 µM); inhibition zone (IZ) [22]: 25 mm; MIC [23]: 50 µg/mL (≈ 85.2 µM); inhibition zone (IZ) [24]: 24 mm; MIC [25]: 50 µg/mL (≈ 85.2 µM)
N#Cc1ccc(Nc2nc(Oc3ccnc4ccccc34)nc(N3CCN(c4cccc(C(F)(F)F)c4)CC3)n2)cc1C(F)(F)F | 28 | 6.25 (≈ 9.82 µM) | 28 | 6.25 (≈ 9.82 µM) | 38.7 | > 100 | 74.1 | 26 | 12.5 (≈ 19.6 µM) | 25 | 6.25 (≈ 9.82 µM) | 23 | 25 (≈ 39.3 µM) | 27 | 12.5 (≈ 19.6 µM) | 25 | 12.5 (≈ 19.6 µM) | 25 | 12.5 (≈ 19.6 µM) | 27 | MIC [19]: 12.5 µg/mL (≈ 19.6 µM); inhibition zone (IZ) [20]: 27 mm; MIC [21]: 25 µg/mL (≈ 39.3 µM); inhibition zone (IZ) [22]: 28 mm; MIC [23]: 12.5 µg/mL (≈ 19.6 µM); inhibition zone (IZ) [24]: 26 mm; MIC [25]: 25 µg/mL (≈ 39.3 µM); inhibition at 6.25 µg/mL [26]: 99%
COc1ccc(CN2CCN(c3nc(Nc4ccc(C#N)c(C(F)(F)F)c4)nc(Oc4ccnc5ccccc45)n3)CC2)c(OC)c1OC | 28 | 6.25 (≈ 9.29 µM) | 26 | 6.25 (≈ 9.29 µM) | > 100 | > 100 | > 100 | 26 | 12.5 (≈ 18.6 µM) | 26 | 6.25 (≈ 9.29 µM) | 23 | 12.5 (≈ 18.6 µM) | 26 | 12.5 (≈ 18.6 µM) | 26 | 6.25 (≈ 9.29 µM) | 25 | 12.5 (≈ 18.6 µM) | 27 | MIC [19]: 12.5 µg/mL (≈ 18.6 µM); inhibition zone (IZ) [20]: 27 mm; MIC [21]: 25 µg/mL (≈ 37.2 µM); inhibition zone (IZ) [22]: 28 mm; MIC [23]: 12.5 µg/mL (≈ 18.6 µM); inhibition zone (IZ) [24]: 25 mm; MIC [25]: 25 µg/mL (≈ 37.2 µM); inhibition at 6.25 µg/mL [26]: 99%
COc1ccc(N2CCN(c3nc(Nc4ccc(C#N)c(C(F)(F)F)c4)nc(Oc4ccnc5ccccc45)n3)CC2)cc1 | 24 | 25 (≈ 41.8 µM) | 28 | 6.25 (≈ 10.4 µM) | > 100 | > 100 | > 100 | 25 | 12.5 (≈ 20.9 µM) | 26 | 6.25 (≈ 10.4 µM) | 23 | 25 (≈ 41.8 µM) | 24 | 25 (≈ 41.8 µM) | 24 | 12.5 (≈ 20.9 µM) | 23 | 12.5 (≈ 20.9 µM) | 25 | MIC [19]: 25 µg/mL (≈ 41.8 µM); inhibition zone (IZ) [20]: 27 mm; MIC [21]: 25 µg/mL (≈ 41.8 µM); inhibition zone (IZ) [22]: 28 mm; MIC [23]: 12.5 µg/mL (≈ 20.9 µM); inhibition zone (IZ) [24]: 24 mm; MIC [25]: 50 µg/mL (≈ 83.5 µM)
